Columns and labels:
[1] = tested on: Trypanosoma cruzi; assay: In vitro antiparasitic activity against Trypanosoma cruzi was tested by sigmoidal regression analysis; type: functional; conditions: read-out: ED50 (the source's name)
In short: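 Mouse peritoneal macrophages (female CD1, starch-elicited, harvested 24 h) infected with L. donovani amastigotes (strain MHOM/ET/67/L82, hamster spleen) or T. cruzi Y-strain trypomastigotes (5:1, from MDCK overlay). Infected cells exposed to a 3-fold dilution series in quadruplicate for 5 days (L. donovani) or 3 days (T. cruzi). Giemsa-stained slides scored for % macrophages cleared of amastigotes versus untreated cultures. ED50 by sigmoidal regression.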

[2] = tested on: Trypanosoma brucei; assay: In vitro antiparasitic activity against Trypanosoma brucei was tested by sigmoidal regression analysis; type: functional; conditions: read-out: ED50 (the source's name)
In short: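 T. b. brucei S427 bloodstream trypomastigotes at 2 × 10⁵/mL in HMI-18 medium, in triplicate, with a 3-fold dilution series starting at 30 µM. Incubated 3 days at 37 °C in 5% CO₂. Pentamidine served as positive control. Viability read by tetrazolium colorimetric assay on day 3. ED50 by sigmoidal regression.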

[3] = target: Trypanothione reductase (Trypanosoma cruzi, UniProt P28593); assay: Inhibitory activity against Trypanosoma cruzi trypanothione disulfide reductase, assay in presence of 57 uM T(S)2.
Sequence of Trypanothione reductase (P28593 whole entry): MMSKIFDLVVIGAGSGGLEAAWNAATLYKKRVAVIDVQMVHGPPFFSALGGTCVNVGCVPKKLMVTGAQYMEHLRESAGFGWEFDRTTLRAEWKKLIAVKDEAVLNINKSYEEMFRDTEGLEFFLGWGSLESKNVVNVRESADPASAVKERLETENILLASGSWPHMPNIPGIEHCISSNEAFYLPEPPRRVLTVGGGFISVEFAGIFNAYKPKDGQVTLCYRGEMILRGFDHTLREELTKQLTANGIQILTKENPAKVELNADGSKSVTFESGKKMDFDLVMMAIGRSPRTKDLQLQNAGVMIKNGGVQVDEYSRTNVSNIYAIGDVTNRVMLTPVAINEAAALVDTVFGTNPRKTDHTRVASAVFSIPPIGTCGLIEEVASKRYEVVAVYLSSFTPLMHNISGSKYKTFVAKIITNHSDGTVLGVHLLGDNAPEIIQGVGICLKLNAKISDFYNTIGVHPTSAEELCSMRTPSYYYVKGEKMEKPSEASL
In short: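 Assay contained 250 µM NADPH, 57 µM T(S)₂, inhibitor at 0.3–50 µM and 1% DMSO final. Started with enzyme; NADPH loss followed at 340 nm. IC50 in duplicate.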

Row | EC50 [1] [µM] | EC50 [2] [µM] | IC50 [3] [µM] | Compound
1 | > 84 | 52 | 42 | CC1=C(CCCC(=O)N2CCN(C)CC2)C(=O)c2c(O)cccc2C1=O
2 | > 76 | 46 | 44 | CC1=C(CCCC(=O)NCCCN2CCN(C)CC2)C(=O)c2ccccc2C1=O
3 | 46 | 13.8 | 2.9 | CC1=C(CCC(=O)NCCCCNCCCNC(=O)CCC2=C(C)C(=O)c3cccc(O)c3C2=O)C(=O)c2c(O)cccc2C1=O
4 | 3.5 | 0.6 | > 25 | CC1=C(CCNC(=O)OC(C)(C)C)C(=O)c2c(O)cccc2C1=O
5 | 44 | > 110 | > 50 | CC1=C(CCCCC(=O)O)C(=O)c2ccccc2C1=O
6 | > 94 | 59 | > 50 | O=C(O)CCC1=C(CCC(=O)O)C(=O)c2c(O)cccc2C1=O
7 | 3 | > 1.4 | 2 | CC1=C(CCCCCC(=O)NCCCNCCCNC(=O)CCCCCC2=C(C)C(=O)c3cccc(O)c3C2=O)C(=O)c2c(O)cccc2C1=O
8 | 13.3 | 2.5 | > 25 | CC1=C(CCCCCNC(=O)OC(C)(C)C)C(=O)c2c(O)cccc2C1=O
9 | 10.4 | > 3 | > 25 | CC1=C(CCCCNC(=O)OC(C)(C)C)C(=O)c2ccccc2C1=O
10 | > 30 | > 30 | > 50 | CC1=C(CCC(=O)O)C(=O)c2ccccc2C1=O
11 | 4.3 | 1.1 | 0.45 | CC1=C(CCCCC(=O)NCCCNCCCNC(=O)CCCCC2=C(C)C(=O)c3cccc(O)c3C2=O)C(=O)c2c(O)cccc2C1=O
12 | 9.5 | 0.9 | > 50 | CC1=C(CCNC(=O)OC(C)(C)C)C(=O)c2ccccc2C1=O
13 | 50 | 23 | 32 | CC1=C(CCCC(=O)NCCCN2CCN(C)CC2)C(=O)c2c(O)cccc2C1=O
14 | 13.8 | > 3 | > 50 | CC1=C(CCCNC(=O)OC(C)(C)C)C(=O)c2ccccc2C1=O
15 | 13 | 1.7 | 1.9 | CC1=C(CCC(=O)NCCCNCCCNC(=O)CCC2=C(C)C(=O)c3cccc(O)c3C2=O)C(=O)c2c(O)cccc2C1=O
16 | 4.3 | 2.7 | > 50 | CC1=C(CCCCCNC(=O)OC(C)(C)C)C(=O)c2ccccc2C1=O

Row | EC50 [1] [µM] | EC50 [2] [µM] | IC50 [3] [µM] | Compound
17 | 4 | > 1.5 | 1.7 | CC1=C(CCCCC(=O)NCCCCNCCCNC(=O)CCCCC2=C(C)C(=O)c3cccc(O)c3C2=O)C(=O)c2c(O)cccc2C1=O
18 |  |  | > 50 | CC1=C(CCCC(=O)O)C(=O)c2ccccc2C1=O
19 | 7 | 1.4 | > 25 | CC1=C(CCCCNC(=O)OC(C)(C)C)C(=O)c2c(O)cccc2C1=O
20 | > 88 | 52 | 50 | CC1=C(CCC(=O)N2CCN(C)CC2)C(=O)c2c(O)cccc2C1=O
21 | 47 | > 4.6 | 2 | CC1=C(CCCC(=O)NCCCNCCCNC(=O)CCCC2=C(C)C(=O)c3cccc(O)c3C2=O)C(=O)c2c(O)cccc2C1=O
22 | > 87 | 61 | > 50 | O=C(O)CCCC1=C(CCCC(=O)O)C(=O)c2c(O)cccc2C1=O
23 | > 12.5 | > 12.5 | > 57 | CC1=C(NCCCCN)C(=O)c2c(O)cccc2C1=O
24 | 70 | 9.5 | > 50 | CC1=C(CCC(=O)N2CCN(C)CC2)C(=O)c2ccccc2C1=O
25 | 42 | > 10 | > 50 | CC1=C(CCCCC(=O)O)C(=O)c2c(O)cccc2C1=O
26 | 32 | > 3.3 | > 50 | CC1=C(CCCCCC(=O)O)C(=O)c2c(O)cccc2C1=O
27 | 80 | > 80 | > 50 | O=C(O)CCCCC1=C(CCCCC(=O)O)C(=O)c2c(O)cccc2C1=O
28 | 3.7 | 0.6 | > 25 | CC1=C(CCCNC(=O)OC(C)(C)C)C(=O)c2c(O)cccc2C1=O
29 | 17 | 5.3 | > 50 | CC1=C(CCCCCC(=O)O)C(=O)c2ccccc2C1=O
30 | > 12.5 | > 12.5 | 12 | CC1=C(NCCCNCCCN)C(=O)c2ccccc2C1=O
31 | 46 | > 11 | > 50 | CC1=C(CCC(=O)O)C(=O)c2c(O)cccc2C1=O
32 | 27 | 9.1 |  | CC1=C(CCCC(=O)N2CCN(C)CC2)C(=O)c2ccccc2C1=O

Second part, the compound before the results:

Row | Compound | EC50 [1] [µM] | EC50 [2] [µM] | IC50 [3] [µM]
33 | CN1CCN(CCCNC(=O)CCCC2=C(CCCC(=O)NCCCN3CCN(C)CC3)C(=O)c3c(O)cccc3C2=O)CC1 | 59 | 259 | 11
34 | CC1=C(CCC(=O)NCCCN2CCN(CCCNC(=O)CCC3=C(C)C(=O)c4ccccc4C3=O)CC2)C(=O)c2ccccc2C1=O | 40 | 3.2 | 3.7
35 | CC1=C(CCC(=O)NCCCCNCCCNC(=O)CCC2=C(C)C(=O)c3ccccc3C2=O)C(=O)c2ccccc2C1=O | 13 | 4.9 | 2.7
36 | CN1CCN(CCCNC(=O)CCC2=C(CCC(=O)NCCCN3CCN(C)CC3)C(=O)c3c(O)cccc3C2=O)CC1 | > 50 | 21.5 | > 50
37 | CC1=C(O)c2ccccc2C(=O)/C1=N\CCCN1CCN(C)CC1 | > 6.2 | > 12.5 | > 57
38 | CC1=C(CCCCCC(=O)NCCCN2CCN(CCCNC(=O)CCCCCC3=C(C)C(=O)c4ccccc4C3=O)CC2)C(=O)c2ccccc2C1=O | 11 | 5.7 | 3.1
39 | CC1=C(NCCCN2CCN(CCCN)CC2)C(=O)c2ccccc2C1=O | > 12.5 |  | 6
40 | CC1=C(CCCC(=O)NCCCN2CCN(CCCNC(=O)CCCC3=C(C)C(=O)c4cccc(O)c4C3=O)CC2)C(=O)c2c(O)cccc2C1=O | 28 | 3.4 | 2.3
41 | O=C(O)CCCCCC1=C(CCCCCC(=O)O)C(=O)c2ccccc2C1=O | > 74 | 48 | > 50
42 | CC1=C(CCCCCC(=O)NCCCN2CCN(CCCNC(=O)CCCCCC3=C(C)C(=O)c4cccc(O)c4C3=O)CC2)C(=O)c2c(O)cccc2C1=O | 11.4 | > 1.3 | 1.6
43 | CC1=C(CCCC(=O)NCCCN2CCN(CCCNC(=O)CCCC3=C(C)C(=O)c4ccccc4C3=O)CC2)C(=O)c2ccccc2C1=O | 13 | 13.7 | 4.5
44 | CC1=C(CCC(=O)NCCCNCCCNC(=O)CCC2=C(C)C(=O)c3ccccc3C2=O)C(=O)c2ccccc2C1=O | 47 | 4.5 | 5
45 | CC1=C(CCCCC(=O)NCCCCNCCCNC(=O)CCCCC2=C(C)C(=O)c3ccccc3C2=O)C(=O)c2ccccc2C1=O | 9 | 4.4 | 1.4
46 | CN1CCN(CCCNC(=O)CCCCC2=C(CCCCC(=O)NCCCN3CCN(C)CC3)C(=O)c3c(O)cccc3C2=O)CC1 | > 46 | > 15 | 6.2
47 | CC1=C(NCCCC/N=C2/C(=O)c3ccccc3C(O)=C2C)C(=O)c2ccccc2C1=O | > 12.5 | > 12.5 | > 57
48 | CC1=C(CCCCCC(=O)NCCCCNCCCNC(=O)CCCCCC2=C(C)C(=O)c3cccc(O)c3C2=O)C(=O)c2c(O)cccc2C1=O | 24.4 | 0.3 | 1.6
49 | CC1=C(CCCC(=O)NCCCNCCCNC(=O)CCCC2=C(C)C(=O)c3ccccc3C2=O)C(=O)c2ccccc2C1=O | > 49 | 27 | 11
50 | CN1CCN(C(=O)CCCC2=C(CCCC(=O)N3CCN(C)CC3)C(=O)c3c(O)cccc3C2=O)CC1 | > 48 | 31.4 | 17.5
51 | CC1=C(N2CCN(CCCN(C)C)CC2)C(=O)c2ccccc2C1=O | > 12.5 | > 12.5 | > 57
52 | CC1=C(CCCCCC(=O)NCCCCNCCCNC(=O)CCCCCC2=C(C)C(=O)c3ccccc3C2=O)C(=O)c2ccccc2C1=O | 4 | 2.6 | 1.7
53 | CN(C)CCCN1CCN(CC2=C(N3CCN(CCCN(C)C)CC3)C(=O)c3ccccc3C2=O)CC1 | > 12.5 | > 12.5 | > 57
54 | CC1=C(CCCCC(=O)NCCCN2CCN(CCCNC(=O)CCCCC3=C(C)C(=O)c4ccccc4C3=O)CC2)C(=O)c2ccccc2C1=O | 26 | 7.3 | 1.12
55 | CN1CCN(C(=O)CCC2=C(CCC(=O)N3CCN(C)CC3)C(=O)c3c(O)cccc3C2=O)CC1 | > 62 | 22.2 | > 50
56 | CC1=C(CCCCC(=O)NCCCNCCCNC(=O)CCCCC2=C(C)C(=O)c3ccccc3C2=O)C(=O)c2ccccc2C1=O | 45 | 15.3 | 18.7
57 | CC1=C(CCCCCC(=O)NCCCNCCCNC(=O)CCCCCC2=C(C)C(=O)c3ccccc3C2=O)C(=O)c2ccccc2C1=O | 12.5 | > 1.5 | 2.5
58 | CC1=C(CCCCC(=O)NCCCN2CCN(CCCNC(=O)CCCCC3=C(C)C(=O)c4cccc(O)c4C3=O)CC2)C(=O)c2c(O)cccc2C1=O | 17.2 | > 1.3 | 2.5
59 | CC1=C(CCCC(=O)NCCCCNCCCNC(=O)CCCC2=C(C)C(=O)c3ccccc3C2=O)C(=O)c2ccccc2C1=O | > 48 | 26.6 | 4
